In ChEMBL document CHEMBL1134656, “Synthesis and antitumor activity of conjugates of muramyldipeptide, normuramyldipeptide, and desmuramylpeptides with acridine/acridone derivatives” (2001):

How the values were obtained:
[1] = tested on: Panel (Carcinoma cell lines); assay: sc score: subcutaneous implants. measured as in vivo hollow fiber assay in minimum of 12 human cancer cell lines; format: functional
[2] = Half-lethal concentration against COLO,HCC2998,HCT116,SK-MEL-2 cell lines.; format: functional, Homo sapiens
How it was run: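 NCI in vitro human tumor cell line screen. After a 24 h drug-free incubation, compounds were added at five 10-fold dilutions, with a maximum of 10^-4 M (test range 10^-4 to 10^-8 M). Cells were exposed for 2 days. Growth was read from the change in protein-stain optical density, and the half-lethal concentration (LC50) was derived for each cell line.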

[3] = tested on: Panel (Carcinoma cell lines); assay: ip score (intraperitoneal implants) measured as in vivo hollow fiber assay in minimum of 12 human cancer cell lines; format: functional
[4] = tested on: Cancer cell lines; assay: Cell kill activity against cancer cell lines; No; format: functional, cell-based; conditions: Homo sapiens

SMILES	Subcut score [1]	MID log LC50 [2] [M]	Ip score [3]	cell kill activity [4]
CC(=O)N[C@@H]1[C@H](OCc2ccccc2)O[C@@H](CO)[C@@H](O)[C@@H]1OCC(=O)N[C@@H](C)C(=O)N[C@H](CCC(=O)NCCCCCNc1c2ccccc2nc2cccc([N+](=O)[O-])c12)C(N)=O	8	-5.82	16	–
CC(=O)N[C@@H]1[C@H](OCc2ccccc2)O[C@@H](CO)[C@@H](O)[C@@H]1OC(C)C(=O)N[C@H](C(=O)N[C@H](CCC(=O)NCCCCNc1c2ccccc2nc2cccc([N+](=O)[O-])c12)C(N)=O)C(C)C (stereo partly specified)	2	-4.17	32	–
CC(=O)N[C@@H]1[C@H](OCc2ccccc2)O[C@@H](COC(=O)CCNc2c3ccccc3nc3cccc([N+](=O)[O-])c23)[C@@H](O)[C@@H]1OC(C)C(=O)N[C@@H](C)C(=O)N[C@H](CCC(N)=O)C(=O)OCc1ccccc1 (stereo partly specified)	–	-4.42	–	–
COC(=O)[C@@H](CCC(N)=O)NC(=O)[C@@H](NC(=O)C(C)O[C@H]1[C@H](O)[C@H](COC(=O)CCCCCCCCCCNC(=O)c2ccc([N+](=O)[O-])c3c(O)c4ccccc4nc23)O[C@@H](OCc2ccccc2)[C@H]1NC(C)=O)C(C)C (stereo partly specified)	–	-4.25	–	–
CC(=O)N[C@@H]1[C@H](OCc2ccccc2)O[C@@H](CO)[C@@H](O)[C@@H]1OC(C)C(=O)N[C@@H](C)C(=O)N[C@H](CCC(=O)NCCNCCNc1c2ccccc2nc2cccc([N+](=O)[O-])c12)C(N)=O (stereo partly specified)	4	-4.56	2	No cell kill activity
CC(=O)N[C@@H]1[C@H](OCc2ccccc2)O[C@@H](CO)[C@@H](O)[C@@H]1OCC(=O)N1CCC[C@H]1C(=O)N[C@H](CCC(=O)NCCCCCNc1c2ccccc2nc2cccc([N+](=O)[O-])c12)C(N)=O	0	-5.51	14	–
CC(=O)N[C@@H]1[C@H](OCc2ccccc2)O[C@@H](CO)[C@@H](O)[C@@H]1OCC(=O)N[C@@H](C)C(=O)N[C@H](CCC(=O)NCCCCNc1c2ccccc2nc2cccc([N+](=O)[O-])c12)C(N)=O	2	-4.26	4	–
CC(=O)N[C@@H]1[C@H](OCc2ccccc2)O[C@@H](COC(=O)CCCCCNc2ccc([N+](=O)[O-])c3nc4ccc(O)cc4c(O)c23)[C@@H](O)[C@@H]1OC(C)C(=O)N[C@@H](C)C(=O)N[C@H](CCC(N)=O)C(=O)OCc1ccccc1 (stereo partly specified)	–	-4.23	–	–
CC(=O)N[C@@H]1[C@H](OCc2ccccc2)O[C@@H](CO)[C@@H](O)[C@@H]1OC(C)C(=O)N[C@@H](C)C(=O)N[C@H](CCC(=O)NCCCCNc1c2ccccc2nc2cccc([N+](=O)[O-])c12)C(N)=O (stereo partly specified)	12	-5.49	4	–
CC(=O)N[C@@H]1[C@H](OCc2ccccc2)O[C@@H](CO)[C@@H](O)[C@@H]1OCC(=O)N[C@@H](C)C(=O)N[C@H](CCC(=O)NCCCNc1c2ccccc2nc2cccc([N+](=O)[O-])c12)C(N)=O	2	-4.97	2	No cell kill activity
